Measurements as given in ChEMBL document CHEMBL1687825, “Plasma and intracellular (peripheral blood mononuclear cells) pharmacokinetics of once-daily raltegravir (800 milligrams) in HIV-infected patients” (Antimicrob Agents Chemother, 2011).

Legend:
[1] = Terminal phase half life in HIV-infected human plasma at 800 mg qd for 10 days administered in fasted condition on day 10 by HPLC with fluorescence detector; assay type: ADME, cell-free; conditions: read-out: beta t1/2 (converted)
Method in brief: (§1)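 Day-10 fasted serial sampling 0–24 h after oral 800 mg once daily. Plasma from two centrifugations (390 × g, 1,090 × g, 10 min), stored −80°C; liquid-liquid extraction with tert-butyl methyl ether; HPLC C18, phosphate buffer (25 mM, pH 3)-acetonitrile, fluorescence ex 299/em 396 nm, linear 10–5,000 ng/ml. Noncompartmental: AUCτ linear trapezoidal, Cmax/Cτ by inspection, λz from terminal log-linear regression.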

PBMC [2] = assay: Intracellular compound distribution in ratio in HIV-infected human PBMC at Ctau by LC-MS/MS analysis; assay type: ADME, cell-based
Method in brief: (§2)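 Intracellular distribution ratio: PBMC concentration (LC-MS/MS) divided by plasma concentration (HPLC-fluorescence), computed per patient for AUCτ, Cmax and Cτ from day-10 fasted 0–24 h profiles after 800 mg once daily; reported as median (range).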

PBMC [3] = assay: Intracellular compound distribution in ratio in HIV-infected human PBMC at Cmax by LC-MS/MS analysis; assay type: ADME, cell-based; method in brief: as §2
[4] = Cmax in HIV-infected human PBMC at 800 mg qd for 10 days administered in fasted condition on day 10 by LC-MS/MS analysis; assay type: ADME, organism-based; design: dose 800 mg
Method in brief: (§3)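 EDTA blood kept 4°C, processed within 1 h; PBMCs isolated on Ficoll gradient, washed with 0.9% NaCl, pellet stored −80°C. LC-MS/MS, calibration 0.4–150 ng/ml lysate; cell number by DNA detection. Noncompartmental analysis; AUCτ linear trapezoidal; geometric mean (range).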

Homo sapiens = assay: Toxicity in HIV-infected human at 800 mg qd for 10 days administered in fasted condition on day 10; assay type: organism-based; conditions: in vivo, 240 h
Method in brief: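 Safety assessed on days 0 and 10 by clinical evaluation and laboratory tests (blood counts, chemistry) during 800 mg once-daily oral dosing added to ongoing antiretroviral therapy.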

[5] = Drug concentration at the end of dosing interval in HIV-infected human PBMC at 800 mg qd for 10 days administered in fasted condition on day 10 by LC-MS/MS analysis; assay type: ADME, cell-based; conditions: read-out: Ctau; method in brief: as §3
[6] = Drug concentration at the end of dosing interval in HIV-infected human plasma at 800 mg qd for 10 days administered in fasted condition on day 10 by HPLC with fluorescence detector; assay type: ADME, cell-free; conditions: read-out: Ctau; method in brief: as §1
[7] = AUCt in HIV-infected human PBMC at 800 mg qd for 10 days administered in fasted condition on day 10 by LC-MS/MS analysis; assay type: ADME, cell-based; method in brief: as §3
PBMC [8] = assay: Intracellular compound distribution in ratio in HIV-infected human PBMC at AUCt by LC-MS/MS analysis; assay type: ADME, cell-based; method in brief: as §2
[9] = AUCt in HIV-infected human plasma at 800 mg qd for 10 days administered in fasted condition on day 10 by HPLC with fluorescence detector; assay type: ADME, cell-free; method in brief: as §1
[10] = Terminal phase half life in HIV-infected human PBMC at 800 mg qd for 10 days administered in fasted condition on day 10 by LC-MS/MS analysis; assay type: ADME, cell-based; conditions: read-out: beta t1/2 (converted); method in brief: as §3
[11] = Cmax in HIV-infected human plasma at 800 mg qd for 10 days administered in fasted condition on day 10 by HPLC with fluorescence detector; assay type: ADME, organism-based; design: dose 800 mg; method in brief: as §1

Cc1nnc(C(=O)NC(C)(C)c2nc(C(=O)NCc3ccc(F)cc3)c(O)c(=O)n2C)o1 [RALTEGRAVIR]
half-life [1]: 16 h
Ratio (PBMC [2]): 0.18
Ratio (PBMC [3]): 0.08
Cmax [4]: 0.199 µg/mL
Activity (Homo sapiens): Non-toxic
concentration at 240 h [5]: 0.007 µg/mL
concentration at 240 h [6]: 0.089 µg/mL
AUC(0-t) at 240 h [7]: 0.909 µg·h/mL
Ratio (PBMC [8]): 0.07
AUC(0-t) at 240 h [9]: 12.2 µg·h/mL
half-life [10]: 11.2 h
Cmax [11]: 2.64 µg/mL
